These results are taken from PMC2532710 (Nucleic Acids Research, 2008).

Assay [1] relates to protein-free HJ DNA. As to conditions: cited from earlier work.
The subject of assay [2] is human RAD54 protein. To be noted: cited from earlier work.
Assay [3] concerns fork substrate with only the leading strand. As to the kind of experiment: 2-AP fluorescence quenching, leading strand fork. It counts as binding. The method in brief: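 Substrates were annealed from oligos (boiled 5 min, slow-cooled), gel-purified on native 12% PAGE and quantified spectrophotometrically. After ≥10 min equilibration, emission was read at 330–430 nm (excitation 315 nm). Adenine-substituted spectra were subtracted, and fold decrease at 370 nm was taken versus no peptide.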

As for (WRWYCR)2 (disulfide), the “binding to free HJ DNA” value in assay [1] is “bind specifically to free HJ DNA”. Further, in assay [1], the “effect of Mg^2+ or spermidine on HJ binding” value was “strongly inhibited”. The “inhibition of D-loop unwinding activity” value in assay [2] is given as “inhibit the D-loop unwinding activity”. In addition, the “fold decrease in 2-AP fluorescence at 370 nm” value in assay [3] (Lead-1AP1 (central base), 0.05 μM dimer, 0.25:1) was 1.0 fold; in assay [3] (Lead-1AP1 (central base), 1.6 μM dimer, 8:1), 1.3 fold; in assay [3] (Lead-4AP1 (central base), 0.05 μM dimer, 0.25:1), 1.0 fold; in assay [3] (Lead-4AP1 (central base), 0.8 μM dimer, 4:1) it was 1.3 fold; in assay [3] (Lead-4AP1 (central base), 1.6 μM dimer, 8:1) it was 1.7 fold; in assay [3] (Lead-4AP2 (central base), 0.05 μM dimer, 0.25:1), 1.0 fold. Besides, the “fold decrease in 2-AP fluorescence at 370 nm” value in assay [3] (Lead-4AP2 (central base), 0.8 μM dimer, 4:1) turned out to be 1.2 fold; in assay [3] (Lead-4AP3, 0.05 μM dimer, 0.25:1), 1.0 fold; in assay [3] (Lead-4AP3, 0.8 μM dimer, 4:1), 1.2 fold; in assay [3] (Lead-4AP4, 0.2 μM dimer, 1:1), 1.0 fold; in assay [3] (Lead-4AP4, 1.6 μM dimer, 8:1), 1.2 fold. The “2-AP quenching” value in assay [3] (Lead-4AP1, Lead-4AP2 and Lead-4AP3) was “all quenched by the peptide”; in assay [3] (Lead-4AP4 and Lead-1AP1), “less sensitive”.
